Columns and labels:
[1] = Concentration required to inhibit tumor growth in PSN-1, human pancreatic carcinoma cell line; format: functional
Method in brief: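 PSN-1 pancreatic carcinoma cells exposed to compound dissolved in RPMI-1640 plus HEPES at its maximum soluble concentration for 72 h. Read-out by sulforhodamine B colorimetric assay.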

[2] = system: L1210 (Mus musculus); assay: Concentration required to inhibit tumor growth in L1210, murine lymphocytic leukemia cell line
[3] = system: A549; assay: Concentration required to inhibit tumor growth in A549, human lung carcinoma (NSCLC) cell line; format: functional, cell-based
Method in brief: (§1)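 Cells grown in RPMI 1640 with 5% fetal calf serum, 5% NuSerum IV and 20 mM HEPES, seeded and allowed to adhere overnight. Compound dissolved in RPMI-1640 plus HEPES and tested over a 5 log range (10 concentrations) for 72 h. Read-out by sulforhodamine B assay. Median-effect dose derived by nonlinear regression of the concentration-effect curve.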

[4] = Concentration required to inhibit tumor growth in […], human breast adenocarcinoma cell line; format: functional; method in brief: as §1
[5] = system: HT-29; assay: Concentration required to inhibit tumor growth in HT29, human colon adenocarcinoma cell line; format: functional, cell-based; settings: Homo sapiens, HT-29; method in brief: as §1
[6] = Change in tumor cell population in ip implanted LOX amelanotic melanoma in mice after administration of compound at 164 mg/kg; format: functional, Mus musculus; settings: route intraperitoneal
Method in brief: (§2)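 Female CD2F1 mice were implanted ip with ascitic fluid holding ca. 1.7×10^6 LOX cells. Dosing was ip on days 1, 5 and 9, starting 24 h after implantation, by exact body weight, as a solution or suspension in saline plus Tween 80, freshly prepared daily. KE is the net log change in viable tumor cells from start to end of treatment. Bracketed KE assumes Poisson survival, with 60-day survivors tumor-free.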

[7] = Percent increase in life span of dying mice tested in vivo at 328 mg/kg against ip implanted LOX amelanotic melanoma in mice (60-day survivors); format: functional; settings: Mus musculus, 1440 h, route intraperitoneal
Method in brief: (§3)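 Female CD2F1 mice implanted ip with ascitic fluid carrying ca. 1.7×10^6 LOX amelanotic melanoma cells. Drug given ip on days 1, 5 and 9, starting 24 h after implant, dosed by exact body weight; solutions or suspensions made fresh daily. %ILS is from the median day of death of dying mice versus controls, excluding 60-day survivors.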

[8] = Percent increase in life span of dying mice tested in vivo at 41 mg/kg against ip implanted LOX amelanotic melanoma in mice (60-day survivors); format: functional; settings: Mus musculus, 1440 h, route intraperitoneal; method in brief: as §3
[9] = Percent increase in life span of dying mice tested in vivo at 164 mg/kg against ip implanted LOX amelanotic melanoma in mice (60-day survivors); format: functional; settings: Mus musculus, 1440 h, route intraperitoneal; method in brief: as §3
[10] = system: P388; assay: Percent increase in life span of dying mice tested in vivo at 20.5 mg/kg against ip implanted P388 Leukemia in mice; format: functional; settings: Mus musculus, route intraperitoneal
Method in brief: (§4)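 Portage-CD2F1 female mice inoculated ip with ascitic fluid carrying ca. 5.2×10^6 P388 leukemia cells. Drug given ip daily on days 1-5, starting 24 h after inoculation, dosed by average body weight. %ILS is from the median day of death of dying mice versus controls.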

[11] = system: P388; assay: Change in tumor cell population in ip implanted P388 Leukemia in mice after administration of compound at 20.5 mg/kg; format: functional, Mus musculus; settings: route intraperitoneal
Method in brief: (§5)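 Female Portage-CD2F1 mice were inoculated ip with ascitic fluid holding ca. 5.2×10^6 P388 cells. Dosing was ip on days 1-5, starting 24 h after inoculation, by average body weight, as a solution or suspension in saline plus Tween 80. KE is the net log change in viable tumor cell population from start to end of the treatment period.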

[12] = Change in tumor cell population in ip implanted LOX amelanotic melanoma in mice after administration of compound at 41 mg/kg; format: functional, Mus musculus; settings: route intraperitoneal; method in brief: as §2
[13] = system: P388; assay: Change in tumor cell population in ip implanted P388 Leukemia in mice after administration of compound at 41 mg/kg; format: functional, Mus musculus; settings: route intraperitoneal; method in brief: as §5
[14] = system: P388; assay: Percent increase in life span of dying mice tested in vivo at 164 mg/kg against ip implanted P388 Leukemia in mice; format: functional; settings: Mus musculus, route intraperitoneal; method in brief: as §4
[15] = system: Mus musculus; assay: Change in tumor cell population in ip implanted LOX amelanotic melanoma in mice after administration of compound at 328 mg/kg; toxic; format: functional, organism-based; set-up: dose 328 mg/kg; method in brief: as §2
[16] = system: P388; assay: Percent increase in life span of dying mice tested in vivo at 41 mg/kg against ip implanted P388 Leukemia in mice; format: functional; settings: Mus musculus, route intraperitoneal; method in brief: as §4
[17] = system: P388; assay: Change in tumor cell population in ip implanted P388 Leukemia in mice after administration of compound at 164 mg/kg; format: functional, Mus musculus; settings: route intraperitoneal; method in brief: as §5
[18] = Percent increase in life span of dying mice tested in vivo at 82 mg/kg against ip implanted LOX amelanotic melanoma in mice (60-day survivors); format: functional; settings: Mus musculus, 1440 h, route intraperitoneal
Method in brief: (§6)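 Nude CD2F1 female mice were implanted ip with ascitic fluid containing ca. 1.7×10^6 LOX amelanotic melanoma cells. Drug was given ip on days 1, 5 and 9, starting 24 h after implantation, and dosed by exact body weight. Solutions or suspensions were made fresh daily in saline plus Tween 80. %ILS was calculated from the median day of death of dying mice versus controls, excluding 60-day survivors.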

[19] = system: P388; assay: Change in tumor cell population in ip implanted P388 Leukemia in mice after administration of compound at 82 mg/kg; format: functional, Mus musculus; settings: route intraperitoneal
Method in brief: (§7)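 P388 leukemia: ascitic fluid with ca. 5.2×10^6 cells inoculated ip into Portage-CD₂F₁ female mice. Drug given ip on days 1-5, starting 24 h after inoculation, dosed by average body weight. Vehicle was saline plus Tween 80, as a solution or suspension. KE = net log change in viable tumor cells from start to end of treatment.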

[20] = system: P388; assay: Percent increase in life span of dying mice tested in vivo at 82 mg/kg against ip implanted P388 Leukemia in mice; format: functional; settings: Mus musculus, route intraperitoneal
Method in brief: (§8)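 Portage-CD2F1 female mice were inoculated ip with ascitic fluid containing ca. 5.2×10^6 P388 leukemia cells. Drug was given ip daily on days 1-5, starting 24 h after inoculation, and dosed by average body weight. %ILS was calculated from the median day of death of dying mice versus controls.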

[21] = Change in tumor cell population in ip implanted LOX amelanotic melanoma in mice after administration of compound at 82 mg/kg; format: functional, Mus musculus; settings: route intraperitoneal; method in brief: as §2
[22] = Change in tumor cell population in ip implanted LOX amelanotic melanoma in mice after administration of compound at 188 mg/kg; format: functional, Mus musculus; settings: route intraperitoneal; method in brief: as §2
[23] = system: P388; assay: Change in tumor cell population in ip implanted P388 Leukemia in mice after administration of compound at 47 mg/kg; format: functional, Mus musculus; settings: route intraperitoneal; method in brief: as §7
[24] = Percent increase in life span of dying mice tested in vivo at 94 mg/kg against ip implanted LOX amelanotic melanoma in mice (60-day survivors); format: functional; settings: Mus musculus, 1440 h, route intraperitoneal; method in brief: as §6
[25] = Change in tumor cell population in ip implanted LOX amelanotic melanoma in mice after administration of compound at 23.5 mg/kg; format: functional, Mus musculus; settings: route intraperitoneal; method in brief: as §2
[26] = system: P388; assay: Percent increase in life span of dying mice tested in vivo at 11.8 mg/kg against ip implanted P388 Leukemia in mice; format: functional; settings: Mus musculus, route intraperitoneal; method in brief: as §4
[27] = system: P388; assay: Change in tumor cell population in ip implanted P388 Leukemia in mice after administration of compound at 11.8 mg/kg; format: functional, Mus musculus; settings: route intraperitoneal; method in brief: as §5
[28] = Percent increase in life span of dying mice tested in vivo at 47 mg/kg against ip implanted LOX amelanotic melanoma in mice (60-day survivors); format: functional; settings: Mus musculus, 1440 h, route intraperitoneal; method in brief: as §3
[29] = system: P388; assay: Percent increase in life span of dying mice tested in vivo at 94 mg/kg against ip implanted P388 Leukemia in mice; format: functional; settings: Mus musculus, route intraperitoneal; method in brief: as §8
[30] = system: P388; assay: Change in tumor cell population in ip implanted P388 Leukemia in mice after administration of compound at 23.5 mg/kg; format: functional, Mus musculus; settings: route intraperitoneal; method in brief: as §5
[31] = Percent increase in life span of dying mice tested in vivo at 23.5 mg/kg against ip implanted LOX amelanotic melanoma in mice (60-day survivors); format: functional; settings: Mus musculus, 1440 h, route intraperitoneal; method in brief: as §3
[32] = system: P388; assay: Percent increase in life span of dying mice tested in vivo at 23.5 mg/kg against ip implanted P388 Leukemia in mice; format: functional; settings: Mus musculus, route intraperitoneal; method in brief: as §4
[33] = system: P388; assay: Change in tumor cell population in ip implanted P388 Leukemia in mice after administration of compound at 94 mg/kg; format: functional, Mus musculus; settings: route intraperitoneal; method in brief: as §7
[34] = Change in tumor cell population in ip implanted LOX amelanotic melanoma in mice after administration of compound at 94 mg/kg; format: functional, Mus musculus; settings: route intraperitoneal; method in brief: as §2
[35] = Change in tumor cell population in ip implanted LOX amelanotic melanoma in mice after administration of compound at 47 mg/kg; format: functional, Mus musculus; settings: route intraperitoneal; method in brief: as §2
[36] = Percent increase in life span of dying mice tested in vivo at 188 mg/kg against ip implanted LOX amelanotic melanoma in mice (60-day survivors); format: functional; settings: Mus musculus, 1440 h, route intraperitoneal; method in brief: as §3
[37] = system: P388; assay: Percent increase in life span of dying mice tested in vivo at 47 mg/kg against ip implanted P388 Leukemia in mice; format: functional; settings: Mus musculus, route intraperitoneal; method in brief: as §4

CNC(=O)OCc1nc(Sc2ccccc2)n(C)c1COC(=O)NC
IC50 [1]: > 100 µM | IC50 [2]: > 100 µM | IC50 [3]: > 100 µM | IC50 [4]: > 100 µM | IC50 [5]: > 100 µM

CNC(=O)OCc1nc(SSc2nc(COC(=O)NC)c(COC(=O)NC)n2C)n(C)c1COC(=O)NC
KE [6]: 1.8 | ILS at 328 mg/kg [7]: -69% | ILS at 41 mg/kg [8]: 3% | ILS at 164 mg/kg [9]: -5% | ILS at 20.5 mg/kg [10]: 17% | KE [11]: 1.3 | KE [12]: 1.5 | KE [13]: 1.3 | ILS at 164 mg/kg [14]: 26% | KE [15]: Toxic | ILS at 41 mg/kg [16]: 20% | KE [17]: 0.9 | ILS at 82 mg/kg [18]: -5% | KE [19]: 1.3 | ILS at 82 mg/kg [20]: 17% | KE [21]: 1.8

CCCSc1nc(COC(=O)NC)c(COC(=O)NC)n1C
KE [22]: -1.6 | KE [23]: -1.5 | ILS at 94 mg/kg [24]: 22% | IC50 [1]: 115 µM | KE [25]: 1.3 | ILS at 11.8 mg/kg [26]: 40% | KE [27]: -0.1 | IC50 [2]: 18 µM | ILS at 47 mg/kg [28]: 24% | IC50 [3]: 190 µM | ILS at 94 mg/kg [29]: 84% | KE [30]: -0.1 | ILS at 23.5 mg/kg [31]: 13% | ILS at 23.5 mg/kg [32]: 40% | KE [33]: -3.3 | IC50 [4]: 147 µM | KE [34]: 0.6 | KE [35]: 0.7 | ILS at 188 mg/kg [36]: 76% | ILS at 47 mg/kg [37]: 59% | IC50 [5]: 108 µM

CNC(=O)OCc1nc2n(c1COC(=O)NC)CCCS2
IC50 [1]: > 650 µM | IC50 [2]: > 100 µM | IC50 [3]: > 1000 µM | IC50 [4]: > 1000 µM | IC50 [5]: > 1000 µM
